# In ChEMBL document CHEMBL3352313 (J Med Chem, 2014):
# Legend:
# [1] = biological target: T1, Muscarinic acetylcholine receptor M5 (Homo sapiens, UniProt P08912); test: Positive allosteric modulator activity at human muscarinic acetylcholine receptor subtype 5 expressed in CHO cells by calcium mobilization assay; type: functional, cell-based; settings: read-out: EC50
# T1 sequence (P08912 whole entry): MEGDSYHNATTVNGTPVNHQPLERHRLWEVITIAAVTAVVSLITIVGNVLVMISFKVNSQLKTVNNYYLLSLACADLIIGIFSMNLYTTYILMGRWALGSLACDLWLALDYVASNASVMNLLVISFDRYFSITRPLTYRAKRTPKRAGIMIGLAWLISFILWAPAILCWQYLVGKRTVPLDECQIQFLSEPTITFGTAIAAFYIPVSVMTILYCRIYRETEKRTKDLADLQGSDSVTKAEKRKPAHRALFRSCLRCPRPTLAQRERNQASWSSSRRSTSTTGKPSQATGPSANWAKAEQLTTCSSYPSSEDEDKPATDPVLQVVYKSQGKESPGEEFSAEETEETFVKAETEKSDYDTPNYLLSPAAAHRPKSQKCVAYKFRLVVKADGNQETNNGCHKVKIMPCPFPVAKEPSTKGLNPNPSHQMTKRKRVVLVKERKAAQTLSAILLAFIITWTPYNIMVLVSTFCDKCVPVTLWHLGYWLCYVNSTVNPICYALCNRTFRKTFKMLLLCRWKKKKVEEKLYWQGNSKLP
# [2] = biological target: T2, Muscarinic acetylcholine receptor M5 (Homo sapiens) (UniProt P08912); test: Positive allosteric modulator activity at human muscarinic acetylcholine receptor subtype 5 expressed in CHO cells assessed as fold shift in acetylcholine-induced response at 10 uM by calcium mobilization assay; type: functional, cell-based
# T2 sequence (whole entry): T1 sequence (P08912 whole entry)
# How it was run: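 In hM5 CHO cells by calcium mobilization, PAM at a fixed 10 μM or vehicle is added before an ACh concentration-response curve. Fold shift is the ratio of ACh potency without PAM to potency with PAM.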
# [3] = biological target: T3, Muscarinic acetylcholine receptor M4 (Rattus norvegicus, UniProt P08485); test: Activity at rat muscarinic acetylcholine receptor subtype 4 expressed in CHO cells co-transfected with chimeric Gqi5 by calcium mobilization assay; type: functional, cell-based
# T3 sequence (P08485 whole entry): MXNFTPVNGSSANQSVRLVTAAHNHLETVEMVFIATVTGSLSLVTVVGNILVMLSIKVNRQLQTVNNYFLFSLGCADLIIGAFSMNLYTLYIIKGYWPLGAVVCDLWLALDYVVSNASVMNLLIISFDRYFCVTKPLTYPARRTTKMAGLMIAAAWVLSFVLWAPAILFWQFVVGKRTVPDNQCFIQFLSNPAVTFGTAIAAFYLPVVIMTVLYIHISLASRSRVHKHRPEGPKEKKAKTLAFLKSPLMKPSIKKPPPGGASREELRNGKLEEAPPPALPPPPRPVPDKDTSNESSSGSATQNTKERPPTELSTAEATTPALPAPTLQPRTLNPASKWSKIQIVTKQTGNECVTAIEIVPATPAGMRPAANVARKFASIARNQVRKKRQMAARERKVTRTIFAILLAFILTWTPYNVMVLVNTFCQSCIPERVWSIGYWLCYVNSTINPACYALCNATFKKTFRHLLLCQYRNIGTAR
# How it was run: (§1)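 Muscarinic subtype selectivity by fluorescence calcium mobilization in highly expressing CHO lines with similar receptor levels; Gi/o-coupled M2 and M4 cells co-transfected with chimeric Gqi5 to couple to Ca2+ mobilization. Read-outs are PAM EC50 and ACh max response. Mean ± SEM of at least three independent determinations.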
# [4] = biological target: T4, Muscarinic acetylcholine receptor M2 (Rattus norvegicus, UniProt P10980); test: Activity at rat muscarinic acetylcholine receptor subtype 2 expressed in CHO cells co-transfected with chimeric Gqi5 by calcium mobilization assay; type: functional, cell-based; how it was run: as §1
# T4 sequence (P10980 whole entry): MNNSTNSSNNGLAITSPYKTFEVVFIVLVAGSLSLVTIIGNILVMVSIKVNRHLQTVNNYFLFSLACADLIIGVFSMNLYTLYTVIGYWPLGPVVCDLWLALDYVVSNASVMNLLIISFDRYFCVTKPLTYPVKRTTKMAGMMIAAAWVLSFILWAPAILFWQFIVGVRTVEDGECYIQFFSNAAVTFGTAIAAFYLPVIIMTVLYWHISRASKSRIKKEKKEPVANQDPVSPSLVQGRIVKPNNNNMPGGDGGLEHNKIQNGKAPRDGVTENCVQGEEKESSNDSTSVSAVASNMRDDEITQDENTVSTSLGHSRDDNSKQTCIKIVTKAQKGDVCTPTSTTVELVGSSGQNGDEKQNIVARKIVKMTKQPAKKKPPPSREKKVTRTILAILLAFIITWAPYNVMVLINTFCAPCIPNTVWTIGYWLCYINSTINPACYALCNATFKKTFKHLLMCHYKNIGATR
# [5] = species: Homo sapiens; test: Selectivity index, ratio of EC50 for human muscarinic acetylcholine receptor subtype 3 to EC50 for human muscarinic acetylcholine receptor subtype 5
# [6] = biological target: T2, Muscarinic acetylcholine receptor M5 (Homo sapiens); test: Displacement of [3H]NMS from human muscarinic acetylcholine receptor subtype 5 expressed in CHO cell membranes assessed as radioligand binding level by scintillation counting method
# [7] = biological target: Sigma non-opioid intracellular receptor 1 (Homo sapiens) (UniProt Q99720); test: Displacement of radioligand from human sigma-1 receptor at 10 uM
# How it was run: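 Pan Labs lead profiling radioligand binding battery of 68 GPCRs, ion channels and transporters, with test compound present at 10 μM.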
# [8] = test system: Plasma; test: Fraction unbound in human plasma at 5 uM incubated for 4 hrs at 37 degC by equilibrium dialysis based LC/MS/MS analysis; type: ADME, cell-free
# How it was run: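 Fraction unbound measured in rat and human plasma and in rat brain homogenate.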
# [9] = Plasma clearance in Sprague-Dawley rat 1 mg/kg, iv administered as single dose by LC/MS/MS utilizing electrospray ionization method; type: ADME, organism-based; set-up: dose 1 mg/kg, route intravenous
# [10] = Elimination half life in Sprague-Dawley rat 1 mg/kg, iv administered as single dose by LC/MS/MS utilizing electrospray ionization method; type: ADME, organism-based; set-up: dose 1 mg/kg, route intravenous; settings: in vivo, read-out: beta t1/2
# [11] = test system: Rattus norvegicus; test: Brain to plasma partition coefficient, Kp of the compound in Sprague-Dawley rat 1 mg/kg, iv administered as single dose after 15 mins by LC/MS/MS utilizing electrospray ionization method; type: ADME, organism-based; set-up: dose 1 mg/kg, route intravenous; settings: 0.25 h
# How it was run: (§2)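 Male Sprague–Dawley rats (n = 3) dosed 1 mg/kg intravenously. Brain and plasma levels at 15 min after administration give Kp. Kp,uu is the unbound brain-plasma partition coefficient.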
# [12] = test system: Rattus norvegicus; test: Unbound brain-to-plasma concentration ratio in Sprague-Dawley rat 1 mg/kg, iv administered as single dose after 15 mins by LC/MS/MS utilizing electrospray ionization method; type: ADME, organism-based; set-up: dose 1 mg/kg, route intravenous; settings: 0.25 h; how it was run: as §2
# [13] = Apparent permeability in human Caco2 cells; type: ADME, cell-based; settings: caco-2
# Sequence of Sigma non-opioid intracellular receptor 1 (Homo sapiens) (Q99720 whole entry): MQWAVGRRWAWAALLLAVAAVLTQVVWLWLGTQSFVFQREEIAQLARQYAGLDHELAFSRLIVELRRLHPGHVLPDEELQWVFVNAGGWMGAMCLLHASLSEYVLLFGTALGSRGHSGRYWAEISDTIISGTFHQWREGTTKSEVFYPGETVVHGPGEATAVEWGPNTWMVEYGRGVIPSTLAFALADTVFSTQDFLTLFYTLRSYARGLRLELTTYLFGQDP
structure (smiles),measurement,setting,value
CCN(Cc1ccccc1C(F)(F)F)C(=O)C1CCN(S(=O)(=O)c2ccc3[nH]ncc3c2)CC1,EC50,[1],0.19 µM
same,fold change (FC),[2],9
same,EC50,[3],> 30 µM
same,EC50,[4],> 30 µM
same,Ratio EC50,[5],> 10
same,%max,[6],97.1%
same,inhibition,[7],53%
same,Fu,[8],0.015
same,clearance,[9],66 mL/min/kg
same,half-life,[10],22 min
same,Kp,[11],0.36
same,"K(p,uu,brain)",[12],0.28
same,Papp,[13],2.5 ×10⁻⁵ cm/s
